SF1 activator: SF-1 (human) activation. Q13285. CHO-K1 Gal4-SF-1 LBD luciferase reporter; % increase over DMSO SF-1-specific signal. activation, % at 10 µM. 65,000 tested, 1.9% active;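 active means activation above the mean activation of all tested compounds plus 3 SD, cut at about 50% in these data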
Target sequence (Q13285 whole entry, looked up, the tested form may be a part): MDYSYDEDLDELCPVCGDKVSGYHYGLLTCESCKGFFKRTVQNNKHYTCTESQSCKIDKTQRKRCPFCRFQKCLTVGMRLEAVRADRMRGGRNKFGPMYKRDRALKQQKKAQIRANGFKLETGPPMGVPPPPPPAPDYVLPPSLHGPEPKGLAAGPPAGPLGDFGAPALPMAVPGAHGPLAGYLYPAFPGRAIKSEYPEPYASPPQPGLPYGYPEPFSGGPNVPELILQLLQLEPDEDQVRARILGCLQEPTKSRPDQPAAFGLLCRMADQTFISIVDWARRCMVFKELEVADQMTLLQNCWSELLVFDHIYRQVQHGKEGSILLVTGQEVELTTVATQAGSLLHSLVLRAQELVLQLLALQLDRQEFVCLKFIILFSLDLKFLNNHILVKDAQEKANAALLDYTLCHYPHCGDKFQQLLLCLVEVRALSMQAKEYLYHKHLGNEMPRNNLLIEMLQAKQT
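material = CHO-K1 cells with Gal4–hSF-1 LBD chimera plus Gal4-driven luciferase | compound = 10 µM single point, 1% DMSO | incubation = 20 h compound exposure at 37 °C after 1 h cell settling | measured by = SteadyLite luciferase luminescence | evaluation = percent activation relative to DMSO median and mock-transfected background | control set = DMSO negative control and −SF1 background wells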
M1 agonist: agonists of M1 muscarinic receptor; CHO-M1 cells, Fluo-4 calcium fluorescence, agonist mode; hits give high values; B-score at 10 µM; 64,000 tested, 3% active; AID 626;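 active means fluorescence rise, raw or as B-score row- and column-corrected plate score, outside the 99.7% band of its plate's samples, either direction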
RORA act: RORA (human) activation; activation, % at 10 µM; P35398; 65,000 tested, 1.5% active; CHO-K1 Gal4-RORA LBD luciferase reporter, luminescence; percent increase over mock-subtracted basal signal;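 active means activation above the mean of all tested compounds plus 3 SD, cut at about 49% in these data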;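 further: 0% = DMSO-treated RORA cells and 100% = added signal equal to DMSO minus mock-transfected cells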
M1 antag: M1 muscarinic receptor (rat) antagonism; CHO-M1 cells, Fluo-4 calcium, ACh EC80 antagonist mode; hits give low values; P08482; B-score at 10 µM; 64,000 tested, 3.4% active; AID 628;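 active means calcium fluorescence response, raw or row-and-column corrected B-score, differing from the plate sample mean either way at a set confidence level, mostly lower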
mHtt clearance: mutant huntingtin protein clearance | HeLa Exon1htt(103Q)mCFP, aggregate imaging; zero = plate's median compound well | inhibition, % at 1.5 µM | 47,000 tested, 0.42% active;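 active means inhibition of aggregate fluorescence above about 70%, also judged a hit by eye on the cell image, limit read from the data, passing the limit was not always enough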;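 further: cells exposed to compound for three days before fixation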
D1 allo mod: allosteric modulators of human D1 dopamine receptor; HEK293 D1, CRE-luciferase, dopamine EC30 potentiation; actives deviate in either direction; AID 641; 58,000 tested, 5.9% active; P21728; B-score at 10 µM;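 active means luminescence count or its row- and column-corrected plate score outside the 99.7% band of the plate's sample wells, on either side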
M1 antag conf: confirmation of rat M1 muscarinic receptor antagonists; shares compounds with M1 antag; 1,700 tested, 43% active; calcium response (max-min fluorescence) at 10 µM; CHO-M1 cells, Fluo-4 calcium, ACh EC80 antagonism; hits give low values;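 active means calcium response below the same-plate mean of wells given acetylcholine alone at its 80%-effect dose, minus 3 SD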;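 further: raw fluorescence intensity difference in arbitrary instrument units and not normalized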
mGluR4 antag: mGluR4 (human) activity, M1 antagonist secondary assay; shares compounds with M1 antag; CHO-mGluR4 calcium flux, Fluo-4 fluorescence, glutamate EC80; hits give low values; fluorescence response (max-min) at 10 µM; 1,700 tested, 0.9% active; AID 678;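 active means fluorescence response below the plate's average for near-maximal glutamate wells, less 3 SD of those wells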;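 further: raw unnormalized fluorescence span taken in the window right after glutamate addition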
* hit, by the source's call; . = not tested or not shown. Shown are actives, neighbours in structure and some others; about 11% of the full set was active somewhere.

SMILES	SF1 activator	M1 agonist	RORA act	M1 antag	mHtt clearance	D1 allo mod	M1 antag conf	mGluR4 antag
COCCn1c(SCC(=O)Nc2ccc(S(=O)(=O)N3CCOCC3)cc2)nc2ccccc21	1.6	-0.339	4.1	-7.6*	.	-0.188	348*	270
CC1CCN(CCc2nc3cc(NS(=O)(=O)c4ccccc4)ccc3n2C)CC1	-13.0	1.06	23.0	-5.98*	20.7	-0.327	415*	262
CN(C)CCCN1c2ccccc2Sc2ccc(C(F)(F)F)cc21	1.0	-0.942	-20.4	-15.4*	.	-5.26	24.3*	273
COc1ccc(OC)c(NS(=O)(=O)c2ccc(SC)cc2)c1	18.2	0.545	23.9	-0.224	-22.0	0.5	.	.
Cc1ccc(-c2nnc(SCC(=O)Nc3nc4c(s3)CCCC4)n2C)cc1	5.9	0.644	-3.5	-2.42*	.	.	641	227
Cc1ccc(C2c3sc(=O)[nH]c3SC3C(=O)NC(=O)C32)cc1 (stereo unspecified)	14.0	0.141	-11.9	0.257	.	-1.69	.	.
CSc1nc2sc3c(c2c(=O)n1C1CCCCC1)CCN(C)C3	1.4	-0.0382	0.3	-4.76*	-4.8	.	185*	218
COc1ccc(OC)c2sc(N3CCCCC3)nc12	40.1	-0.331	38.0	-4.17*	18.9	-1.17	386*	252
CC(=O)c1cccc(OCC(=O)c2cc(C)n(-c3cc(C)on3)c2C)c1	10.4	0.898	5.5	-0.393	-23.0	-1.98	.	.
Cc1c(C(=O)OC(C)CCN(C)C)oc2ccccc12 (stereo unspecified)	8.6	-0.599	13.7	-13.2*	-69.0	-1.28	18*	261
COc1ccc(C(=O)N2CCC(C(=O)Nc3ccccc3OC)CC2)cc1	-15.6	0.19	-5.9	-4.99*	.	-0.344	644	249
Clc1cccc(N2CCN(Cc3nc(-c4ccccc4)no3)CC2)c1	-17.2	-0.247	-4.0	-0.0135	-75.0	-0.431	.	.
CC(C)(C)OC(=O)NCCCCCc1nnc(SCC(=O)Nc2cccc(Cl)c2)o1	6.3	3.51	25.7	-0.771	.	-0.688	.	.
Cn1c(=O)cc(SCC(=O)N2CCN(Cc3ccc4c(c3)OCO4)CC2)c2ccccc21	6.7	0.463	-0.3	-2.09*	60.4	0.219	474*	195
N=c1c(C(=O)NCc2ccccc2)cc2c(=O)n3ccccc3nc2n1CCCN1CCOCC1	22.5	0.0948	13.1	-1.63	.	-1.11	.	.
O=C(COc1ccccc1Cl)NC(=O)NC1CCCC1	53.0*	-0.271	19.6	-8.73*	.	-0.169	233*	267
COc1ccc(C2(NC(C)=O)CCN(C(=O)c3cccs3)CC2)cc1	.	.	.	.	49.8	.	.	.
Cc1csc(NC(=O)CSc2ncnc3c2cnn3-c2ccccc2Cl)n1	-6.8	3.93	2.3	-2.73*	.	-2.1	501	184
CCN1CCN(CCCOc2ccc(-c3ccccc3)cc2)CC1	33.2	-0.725	16.6	-3.5*	35.0	-0.267	197*	256
Cc1c(Br)cc(C(=O)NC2CCCCC2)c(C)c1C	.	.	.	.	30.2	.	.	.
COc1ccc(NC(=O)CSc2nc3c(c(=O)n2-c2ccc(C)cc2)SCC3)c(OC)c1	-13.2	-0.661	11.9	-0.0609	.	0.0113	.	.
CCCOc1ccc2oc(=O)c3c(c2c1)CCCN3C(=O)CN1CCCC(C(=O)OCC)C1 (stereo unspecified)	-7.5	0.645	4.3	-4.88*	.	1.37	440*	255
CSc1n[nH]c(NCc2ccc(C)cc2)n1	.	.	.	.	-61.2	.	.	.
COC(=O)COn1c(SCC(=O)OC)nc2ccccc2c1=O	10.2	-0.0313	19.4	0.114	.	.	.	.
O=C(c1nc2nc(-c3ccccc3)cc(C(F)(F)F)n2n1)N1CCOCC1	9.1	1.66	-16.1	0.838	-22.0	.	.	.
SMILES	SF1 activator	M1 agonist	RORA act	M1 antag	mHtt clearance	D1 allo mod	M1 antag conf	mGluR4 antag
COc1ccccc1N1CCN(C(=O)CCCn2c(=O)[nH]c3ccsc3c2=O)CC1	-1.9	-1.41	-4.5	-4.25*	-175.5	-0.456	617	222
CN(C)S(=O)(=O)c1cccc(CSc2cccc[n+]2[O-])c1	-4.5	0.771	-12.8	-2.22*	.	-0.629	666	184
Cn1c(CCN2CCCCC2)nc2cc(NS(=O)(=O)c3ccc(Cl)cc3)ccc21	1.8	-0.92	3.7	-3.13*	.	-1.32	305*	243
Cc1nc(NC2=NCN(CC3CCCO3)CN2)nc2ccccc12 (stereo unspecified)	5.3	-0.204	-19.1	-8.91*	.	-0.0699	108*	209
CCN1CCN(C(c2cccs2)C(C)NC(=O)c2cccnc2)CC1 (stereo unspecified)	1.2	-0.0855	-26.7	-1.36*	.	-4.38*	578*	239
CCOC(=O)c1ccccc1NC(=O)c1cc2sccc2n1C	-5.7	-1.22	11.6	-0.447	67.7	-0.127	.	.
CCOC(=O)C1=C(O)/C(=C/c2cc(OC)c(OC)c(OC)c2)N=C1C	.	.	.	.	20.9	.	.	.
Cc1c(C(=O)OCC(C)(C)CN(C)C)oc2ccccc12	34.5	-0.255	13.8	-4.97*	.	-2.17	182*	233
CC1(C)Oc2ccc(NC(=O)c3ccco3)cc2O1	.	.	.	.	-10.8	.	.	.
O=C(CN1CCOCC1)NCc1ccccc1	-3.7	0.376	-8.4	1.04	17.2	0.186	.	.
COC(=O)c1[nH]c2ccc(C)cc2c1NC(=O)CN1CCC(C)CC1	-12.8	0.155	-11.6	0.109	.	-0.251	.	.
CCCCOc1cccc(C(=O)Nc2ccc(N3CCN(CC)CC3)cc2)c1	6.8	0.116	15.3	-16.4*	.	-3.55*	36.1*	254
COc1ccc(-c2noc(CCC(=O)NCCCN3CCC(C)CC3)n2)cc1	-2.1	-0.146	-4.3	-0.177	.	0.277	.	.
CCNC(=O)C1CC(=O)N(Cc2ccc(F)cc2)C(=Nc2ccc(OC)cc2)S1 (stereo unspecified)	-11.4	-0.681	-1.4	1.34	.	-1.6	.	.
Cn1c(=O)n(Cc2ccccc2)c(=O)c2c1nc(NCC1CCCO1)n2Cc1ccccc1 (stereo unspecified)	9.9	-0.0917	4.3	-0.41	.	0.947	.	.
CCOc1ccc(NC(=O)c2nnn(CC(=O)Nc3ccccc3OCC)c2N)cc1	2.4	-0.137	6.5	0.0936	20.8	0.807	.	.
COCCn1c(=N)c(C(=O)NCCc2ccc(OC)cc2)cc2c(=O)n3cccc(C)c3nc21	3.0	1.2	-3.1	-4.35*	-60.0	-0.225	311*	208
CC(C(=O)NCc1ccc2c(c1)OCO2)N1c2cccc3cccc(c23)S1(=O)=O (stereo unspecified)	1.1	0.0355	-6.3	-1.55	.	0.277	.	.
COc1ccc2cc(C#N)c(SCC(=O)N3CCCC3)nc2c1	15.7	-0.409	-2.4	0.0171	-59.7	1.28	.	.
COC(=O)c1ccc(Oc2nc(N3CCCCC3)nc(N3CCOCC3)n2)cc1	7.4	-0.922	-10.4	-2.33*	-70.5	0.204	457	186
CC(OC(=O)c1cc(=O)[nH]c2ccccc12)c1ccccc1 (stereo unspecified)	30.6	1.02	36.6	0.356	-1.7	1.87	.	.

Screening data (PubChem)
